Reference: ChEMBL document CHEMBL4665711, “Synthesis of (Z)-3-(arylamino)-1-(3-phenylimidazo[1,5-a]pyridin-1-yl)prop-2-en-1-ones as potential cytotoxic agents” (Bioorg Med Chem Lett, 2020)
Active and inactive are the calls of the source. No cut-off for these calls is given here.

Columns and labels:
HCT-116 [1] = test: Induction of apoptosis in human HCT-116 cells assessed as increase in late apoptotic cells incubated for 48 hrs by annexin-V and propidium iodide staining based flow cytometry analysis; assay type: functional, cell-based; conditions: dose microM 0.5-2.5, time 48.0 hrs
HCT-116 [2] = test: Induction of apoptosis in human HCT-116 cells assessed as necrotic cells at 2.5 uM incubated for 48 hrs by annexin-V and propidium iodide staining based flow cytometry analysis (reference value: 0.36 %); assay type: functional
HCT-116 [3] = test: Induction of apoptosis in human HCT-116 cells assessed as necrotic cells at 0.5 uM incubated for 48 hrs by annexin-V and propidium iodide staining based flow cytometry analysis (reference value: 0.36 %); assay type: functional
HCT-116 [4] = test: Induction of apoptosis in human HCT-116 cells assessed as late apoptotic cells at 2.5 uM incubated for 48 hrs by annexin-V and propidium iodide staining based flow cytometry analysis (reference value: 1.48 %); assay type: functional
HCT-116 [5] = test: Induction of apoptosis in human HCT-116 cells assessed as late apoptotic cells at 1 uM incubated for 48 hrs by annexin-V and propidium iodide staining based flow cytometry analysis (reference value: 1.48 %); assay type: functional
HCT-116 [6] = test: Induction of apoptosis in human HCT-116 cells assessed as late apoptotic cells at 0.5 uM incubated for 48 hrs by annexin-V and propidium iodide staining based flow cytometry analysis (reference value: 1.48 %); assay type: functional
HCT-116 [7] = test: Induction of apoptosis in human HCT-116 cells assessed as early apoptotic cells at 2.5 uM incubated for 48 hrs by annexin-V and propidium iodide staining based flow cytometry analysis (reference value: 1.87 %); assay type: functional
HCT-116 [8] = test: Induction of apoptosis in human HCT-116 cells assessed as early apoptotic cells at 1 uM incubated for 48 hrs by annexin-V and propidium iodide staining based flow cytometry analysis (reference value: 1.87 %); assay type: functional
HCT-116 [9] = test: Induction of apoptosis in human HCT-116 cells assessed as viable cells at 1 uM incubated for 48 hrs by annexin-V and propidium iodide staining based flow cytometry analysis (reference value: 96.29 %); assay type: functional; conditions: read-out: Activity
HCT-116 [10] = test: Induction of apoptosis in human HCT-116 cells assessed as viable cells at 0.5 uM incubated for 48 hrs by annexin-V and propidium iodide staining based flow cytometry analysis (reference value: 96.29 %); assay type: functional; conditions: read-out: Activity
HCT-116 [11] = test: Induction of mitochondrial membrane potential loss in human HCT-116 cells assessed as cells with depolarized mitochondria by measuring increase in J-monomer green fluorescence intensity at 0.5 uM incubated for 48 hrs by JC1 staining based flow cytometry analysis (reference value: 12.53 %); assay type: functional
HCT-116 [12] = test: Induction of mitochondrial membrane potential loss in human HCT-116 cells assessed as cells with depolarized mitochondria by measuring increase in J-monomer green fluorescence intensity at 1 uM incubated for 48 hrs by JC1 staining based flow cytometry analysis (reference value: 12.53 %); assay type: functional
HCT-116 [13] = test: Induction of mitochondrial membrane potential loss in human HCT-116 cells assessed as cells with depolarized mitochondria by measuring increase in J-monomer green fluorescence intensity at 2.5 uM incubated for 48 hrs by JC1 staining based flow cytometry analysis (reference value: 12.53 %); assay type: functional
HCT-116 [14] = test: Induction of mitochondrial membrane potential loss in human HCT-116 cells assessed as cells with hyperpolarized mitochondria by measuring decrease in J-aggregates red fluorescence intensity at 2.5 uM incubated for 48 hrs by JC1 staining based flow cytometry analysis (reference value: 86.42 %); assay type: functional; parameters: scale not given: the % may be the effect or the level left
HCT-116 [15] = test: Induction of apoptosis in human HCT-116 cells assessed as loose cell structure at 0.5 to 2.5 uM incubated for 48 hrs by DAPI staining based fluorescence microscopic analysis; assay type: functional; conditions: dose microM 0.5-2.5, time 48.0 hrs
Procedure, shortened: (§1)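 Nuclear morphology was imaged by fluorescence microscopy using a DAPI filter at 200×; untreated cells served as control.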

HCT-116 [16] = test: Induction of apoptosis in human HCT-116 cells assessed as increase in DNA breakdown incubated for 24 hrs by acridine orange staining based microscopic analysis; assay type: functional, cell-based; conditions: dose microM 0.5-2.5, time 24.0 hrs
Procedure, shortened: (§2)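 HCT-116 cells were incubated at 0.5, 1.0 and 2.5 µM for 24 h and stained with acridine orange. Green fluorescence (excitation 480-490 nm), chromatin distribution and blebbing were inspected microscopically at 200× against untreated controls.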

HCT-116 [17] = test: Induction of apoptosis in human HCT-116 cells assessed as reduction in green fluorescence intensity at 0.5 to 2.5 uM incubated for 24 hrs by acridine orange staining based microscopic analysis; assay type: functional, cell-based; conditions: dose microM 0.5-2.5, time 24.0 hrs; procedure, shortened: as §2
HCT-116 [18] = test: Cytotoxicity against human HCT-116 cells assessed as reduction in cell viability at 0.5 to 2.5 uM incubated for 48 hrs by phase contrast microscopy; assay type: functional, cell-based; conditions: dose microM 0.5-2.5, time 48.0 hrs
HCT-116 [19] = test: Cytotoxicity against human HCT-116 cells assessed as induction of cell morphological changes at 0.5 to 2.5 uM incubated for 48 hrs by phase contrast microscopy; assay type: functional, cell-based; conditions: dose microM 0.5-2.5, time 48.0 hrs
HCT-116 [20] = test: Inhibition of colony formation in human HCT-116 cells incubated for 10 days by crystal violet staining based assay; assay type: functional, cell-based; conditions: dose microM 0.25-1, time 10.0 day
Procedure, shortened: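 HCT-116 cells exposed in medium to 0.25, 0.5 and 1 μM over 10 days to allow colonies to form. Colonies visualised by crystal violet staining and counted relative to untreated control cells.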

HCT-116 [21] = test: Induction of cell cycle arrest in human HCT-116 cells assessed as G0/G1 phase incubated for 48 hrs by propidium iodide based flow cytometry analysis; assay type: functional; conditions: dose microM 0.5-2.5, time 48.0 hrs
HCT-116 [22] = test: Induction of cell cycle arrest in human HCT-116 cells assessed as S phase at 2.5 uM incubated for 48 hrs by propidium iodide based flow cytometry analysis (reference value: 7.8 %); assay type: functional
HCT-116 [23] = test: Induction of cell cycle arrest in human HCT-116 cells assessed as G0/G1 phase at 2.5 uM incubated for 48 hrs by propidium iodide based flow cytometry analysis (reference value: 28.2 %); assay type: functional
HCT-116 [24] = test: Induction of cell cycle arrest in human HCT-116 cells assessed as G0/G1 phase at 1 uM incubated for 48 hrs by propidium iodide based flow cytometry analysis (reference value: 28.2 %); assay type: functional
HCT-116 [25] = test: Induction of cell cycle arrest in human HCT-116 cells assessed as G0/G1 phase at 0.5 uM incubated for 48 hrs by propidium iodide based flow cytometry analysis (reference value: 28.2 %); assay type: functional
HCT-116 [26] = test: Induction of cell cycle arrest in human HCT-116 cells assessed as sub-G1 phase at 2.5 uM incubated for 48 hrs by propidium iodide based flow cytometry analysis (reference value: 2.1 %); assay type: functional
HCT-116 [27] = test: Induction of cell cycle arrest in human HCT-116 cells assessed as sub-G1 phase at 0.5 uM incubated for 48 hrs by propidium iodide based flow cytometry analysis (reference value: 2.1 %); assay type: functional
BT-474 = test: Cytotoxicity against human BT-474 cells assessed as reduction in cell viability incubated for 48 hrs by MTT assay; assay type: functional, cell-based; conditions: BT-474, 48 h
Procedure, shortened: (§3)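 Cancer cell lines were exposed to drug for 48 h, and the 50% inhibitory concentration was determined. Values are averages of three individual experiments. A549, HCT-116, BT-474 and MDA-MB-231 are human lines; B16F10 is a murine melanoma line.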

B16-F10 = test: Cytotoxicity against mouse B16-F10 cells assessed as reduction in cell viability incubated for 48 hrs by MTT assay; assay type: functional, cell-based; conditions: B16-F10, 48 h; procedure, shortened: as §3
HCT-116 [28] = test: Induction of apoptosis in human HCT-116 cells assessed as condensed DNA at 0.5 to 2.5 uM incubated for 48 hrs by DAPI staining based fluorescence microscopic analysis; assay type: functional, cell-based; conditions: dose microM 0.5-2.5, time 48.0 hrs; procedure, shortened: as §1

`O=C(/C=C\Nc1ccc(Cl)cc1)c1nc(-c2ccc(F)cc2)n2ccccc12` was tested, and the Activity (HCT-116 [1]) was “Dose-dependent effect”, the Activity (HCT-116 [2]) was 13.3% and the Activity (HCT-116 [3]) was 0.68%. For the same molecule, the Activity (HCT-116 [4]) was 6.97%, the Activity (HCT-116 [5]) was 6.94% and the Activity (HCT-116 [6]) was 5.7%. For the same molecule, the Activity (HCT-116 [7]) was 2.29%, the Activity (HCT-116 [8]) was 3.78% and the viability at 1 µM (HCT-116 [9]) was 85.8%. It also gave a viability at 0.5 µM (HCT-116 [10]) of 87.5%, an Activity (HCT-116 [11]) of 13.5% and an Activity (HCT-116 [12]) of 20.53%. For the same molecule, the Activity (HCT-116 [13]) was 20.68%, the Activity (HCT-116 [14]) was 76.3% and the Activity (HCT-116 [15]) was “Active”. The Activity (HCT-116 [16]) was “Dose-dependent effect”, the Activity (HCT-116 [17]) was “Active” and the Activity (HCT-116 [18]) was “Active”. For the same molecule, the Activity (HCT-116 [19]) was “Active”, the inhibition (HCT-116 [20]) was “Dose-dependent effect” and the Activity (HCT-116 [21]) was “Dose-dependent effect”. It also gave an Activity (HCT-116 [22]) of 8.5%, an Activity (HCT-116 [23]) of 41.9% and an Activity (HCT-116 [24]) of 38.7%. For the same molecule, the Activity (HCT-116 [25]) was 31.5%, the Activity (HCT-116 [26]) was 1.6% and the Activity (HCT-116 [27]) was 1.2%. For the same molecule, the IC50 (BT-474) was 7.03 µM, the IC50 (B16-F10) was 11 µM and the Activity (HCT-116 [28]) was “Active”.
